Screening results as filed in PubChem BioAssay.
NALP1 inh: inhibitors of NALP1 inflammasome in yeast; actives 0.61% (n = 280,000); AID 2071; inhibition, % at 10 µM; S. cerevisiae NALP1/ASC/caspase-1 growth, X-gal OD620, 72 h; in the data active = inhibition mostly above about 24%, no sharp cut-off; inactive = mostly below about 32%
SUMO HTRF inh: SUMOylation inhibition; actives 0.36% (n = 290,000); AID 2006; HTRF SUMOylation assay, SAE1/SAE2 + UBC9, in vitro; P63279; inhibition, % at 35 µM; in the data active = inhibition above about 50%, passing the limit was not always enough
Target sequence (P63279 whole entry, looked up): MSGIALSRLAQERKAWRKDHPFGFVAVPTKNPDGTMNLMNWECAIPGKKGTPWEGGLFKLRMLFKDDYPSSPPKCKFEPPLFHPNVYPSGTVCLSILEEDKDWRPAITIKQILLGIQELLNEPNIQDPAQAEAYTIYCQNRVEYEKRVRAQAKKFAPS
Mot1-301 SUMO: SUMOylation pathway inhibition by Mot1-301 growth rescue; S. cerevisiae Mot1-301 growth rescue, ATP luminescence, 38.5C; percent above DMSO median, 100 means doubled; growth rescue, % at 18.8 µM; actives 1% (n = 320,000);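 active = every valid replicate shows activation above 250% relative to neutral control wells; inactive = the rest, any valid replicate at or below 250%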;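 also: OY570 slx delta 5 strain wells were the positive control but not used for scaling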
FID counter: counter-screen for HCV NS3 helicase inhibitors: DNA intercalator displacement; DNA fluorescent intercalator displacement, fluorescence; inhibition, % at 7.9 µM; actives 0.17% (n = 290,000); in the data active = inhibition above about 37%;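 also: 0% = vehicle and 100% = reference compound; higher means more ethidium bromide displaced from hairpin DNA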
IMP-1 inh: inhibitors of Pseudomonas aeruginosa IMP-1 metallo-beta-lactamase | purified IMP-1, nitrocefin hydrolysis, epi-absorbance fluorescence | inhibition, % at 5.6 µM | actives 0.45% (n = 290,000);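 active = inhibition above the mean plus 3 SD of all compounds in the same screening run, cut at about 4.5% in these data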;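 also: 0% = IMP-1 with DMSO and 100% = DMSO wells lacking enzyme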
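System: Purified recombinant IMP-1 metallo-beta-lactamase enzyme | Measured by: Fluorescence quenching readout, ex 480/em 530 nm | Replication: Singlicate | Incubation: 15 min preincubation plus 25 min reaction at 25 °C | Evaluation: Percent inhibition from optical density relative to buffer-blank wells | Benchmarks: DMSO with and without IMP-1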
VIM-2 inh: inhibitors of Pseudomonas aeruginosa VIM-2 metallo-beta-lactamase | inhibition, % at 5.6 µM | actives 0.89% (n = 290,000) | AID 1527 | purified VIM-2, nitrocefin hydrolysis, epi-absorbance fluorescence;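 active = inhibition above the mean of all tested compounds plus 3 SD, cutoff set per screening run, cut at about 7.5% in these data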;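 also: red hydrolysis product quenches plate fluorescence so inhibitors raise well fluorescence; 0% = enzyme with DMSO and 100% = DMSO without enzyme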
An asterisk follows results filed as active. Shown are actives, neighbours in structure and some others; about 2.9% of the full set was active somewhere.

How did O=C1CC(=O)N(Cc2ccco2)C(=S)N1 do in these assays?
NALP1 inh: -5; SUMO HTRF inh: 83*; Mot1-301 SUMO: 122; FID counter: -10; IMP-1 inh: 2; VIM-2 inh: -3

What do the screens show for `O=c1cc(-c2ccccc2)cc(-c2ccccc2)n1CCO`?
Mot1-301 SUMO: 4

Results for CCOc1ccc(N2C(=O)C3Sc4[nH]c(=O)sc4C(/C=C/c4ccccc4)C3C2=O)cc1 (stereo not drawn) ?
NALP1 inh: 20; SUMO HTRF inh: 18; Mot1-301 SUMO: -19; FID counter: -22; IMP-1 inh: 8.0*; VIM-2 inh: 0

What do the screens show for `NC(=O)c1ccccc1N/C=C/C(=O)c1ccc(F)cc1`?
NALP1 inh: 6; SUMO HTRF inh: 15; FID counter: -6; IMP-1 inh: 1; VIM-2 inh: 1

How did O=S(=O)(c1cccc(Cl)c1)N1CCN(S(=O)(=O)c2ccc3c(c2)OCCO3)CC1 do in these assays?
Mot1-301 SUMO: -12

How did CCCCOc1ccc(CSC2=NCCN2)cc1[N+](=O)[O-] do in these assays?
NALP1 inh: 47*; SUMO HTRF inh: -9; Mot1-301 SUMO: 139; FID counter: 14; IMP-1 inh: -3; VIM-2 inh: 1

How did Cc1ccccc1NS(=O)(=O)c1ccc(C(=O)NCC2CCCO2)cc1 (stereo not drawn) do in these assays?
Mot1-301 SUMO: 263

Results for CCN(CC)CCCOc1nc(C)nc2c1oc1ccccc12 ?
NALP1 inh: 14; SUMO HTRF inh: -4; FID counter: 26; IMP-1 inh: 1; VIM-2 inh: 31*

What do the screens show for `CC(Oc1cc2oc(=O)c3c(c2cc1Cl)CCC3)C(=O)NCCCN1CCOCC1` (stereo not drawn)?
NALP1 inh: 3; SUMO HTRF inh: 8; Mot1-301 SUMO: -4; FID counter: 2; IMP-1 inh: -2; VIM-2 inh: -1

What do the screens show for `Cc1ccc(N2CSC3=C(C#N)C(c4cccs4)CC(=O)N3C2)cc1` (stereo not drawn)?
NALP1 inh: 4; SUMO HTRF inh: 55; Mot1-301 SUMO: 12; FID counter: -10; IMP-1 inh: 5.6*; VIM-2 inh: 0

How did O=C(O)c1cccc(CN2C(=O)c3ccccc3C2=O)c1 do in these assays?
NALP1 inh: 5; SUMO HTRF inh: 11; Mot1-301 SUMO: -2; FID counter: -9; IMP-1 inh: -3; VIM-2 inh: 0

Results for C/C(=C/C(=O)NCc1ccccc1)C(=O)O ?
NALP1 inh: -14; SUMO HTRF inh: 52*; Mot1-301 SUMO: 2; FID counter: 2; IMP-1 inh: -2; VIM-2 inh: -2

How did CCN(CC)CCCNC(=O)c1ccc2c(Cl)c3c(nc2c1)CCCC3 do in these assays?
NALP1 inh: -7; SUMO HTRF inh: 10; Mot1-301 SUMO: 81; FID counter: 6; IMP-1 inh: -3; VIM-2 inh: 9.3*

What do the screens show for `CCN1C(=O)C(NC(C)=O)c2cc(OC)ccc21` (stereo not drawn)?
NALP1 inh: 6; SUMO HTRF inh: 11; Mot1-301 SUMO: -2; FID counter: -2; IMP-1 inh: -5; VIM-2 inh: -5

What do the screens show for `CCCCS(=O)(=O)/C=C\C1C2C=CC(C2)C1S(=O)(=O)CCCC` (stereo not drawn)?
NALP1 inh: -1; SUMO HTRF inh: -1; Mot1-301 SUMO: 8; FID counter: -12; IMP-1 inh: -2; VIM-2 inh: 1

How did CC(C)N1CCC2(CC1)C(C#N)=C(N)NC(S)=C2C#N do in these assays?
NALP1 inh: 24; SUMO HTRF inh: 52*; Mot1-301 SUMO: 0; FID counter: 22; IMP-1 inh: -1; VIM-2 inh: 0

What do the screens show for `COc1ccc(CC(=O)Oc2ccc(C)cc2Br)cc1OC`?
NALP1 inh: 8; SUMO HTRF inh: -28; Mot1-301 SUMO: -6; FID counter: -41; IMP-1 inh: -2; VIM-2 inh: -1

Results for COc1ccc([N+](=O)[O-])cc1NC(=O)CC1SC(=Nc2cccc(C)c2C)N(/N=C/c2cccc(OC)c2OC)C1=O (stereo not drawn) ?
NALP1 inh: -5; SUMO HTRF inh: 5; Mot1-301 SUMO: 105; FID counter: -6; IMP-1 inh: -4; VIM-2 inh: -1

Results for Cc1n[nH]c(=S)n1-c1ccccc1 ?
NALP1 inh: -9; SUMO HTRF inh: 14; Mot1-301 SUMO: -2; FID counter: 1; IMP-1 inh: 2; VIM-2 inh: 10*

What do the screens show for `COc1ccc2c(CC(=O)OCc3nc4ccsc4c(=O)[nH]3)coc2c1`?
Mot1-301 SUMO: -6

How did CCn1c(SCC(=O)NC2CC2)nnc1-c1cccc(OC)c1 do in these assays?
NALP1 inh: 29; SUMO HTRF inh: -6; Mot1-301 SUMO: 0; FID counter: -4; IMP-1 inh: -3; VIM-2 inh: -3

What do the screens show for `O=C1COc2ccccc2N1Cc1c(F)cccc1Cl`?
NALP1 inh: -7; SUMO HTRF inh: 6; Mot1-301 SUMO: 9; FID counter: -17; IMP-1 inh: -2; VIM-2 inh: 1

What do the screens show for `N#CCC(=O)Nc1ccc(C(=O)Nc2cccnc2)cc1`?
NALP1 inh: 24; SUMO HTRF inh: 30; Mot1-301 SUMO: -29; FID counter: -4; IMP-1 inh: -3; VIM-2 inh: 0

What do the screens show for `CCC(=O)NC(c1ccccc1)c1nc2ccccc2[nH]1` (stereo not drawn)?
NALP1 inh: 25*; SUMO HTRF inh: 16; Mot1-301 SUMO: -9; FID counter: -2; IMP-1 inh: -1; VIM-2 inh: 2

How did COc1ccc(NS(=O)(=O)c2ccc3c(c2)[C@H]2C=CC[C@H]2[C@@H](c2ccc(C(=O)O)cc2)N3)cc1 do in these assays?
NALP1 inh: 4; SUMO HTRF inh: 54*; Mot1-301 SUMO: -6; FID counter: 21; IMP-1 inh: 22*; VIM-2 inh: 2

What do the screens show for `CC1CCN(c2ccc(-c3ccc(NC(=O)C(F)(F)F)cc3)nn2)CC1`?
NALP1 inh: 15; SUMO HTRF inh: 6; Mot1-301 SUMO: 13; FID counter: -27; IMP-1 inh: -2; VIM-2 inh: -3

What do the screens show for `NS(=O)(=O)c1ccc(NC(=O)COc2ccc(S(=O)(=O)N3CCCC3)cc2)cc1`?
NALP1 inh: 6; SUMO HTRF inh: 2; Mot1-301 SUMO: 342*; FID counter: -8; IMP-1 inh: -5; VIM-2 inh: -3
